# Calls of active or inactive are those of the source. No cut-off for these calls is given here.
# Assays:
# Pseudomonas aeruginosa = assay: Bactericidal activity against Pseudomonas aeruginosa PAO1 at <= 25 ug/mL after 6 to 18 hrs; format: functional, organism-based
# In short: (§1)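 Log-phase cultures in their own media (M. smegmatis 7H9/glycerol/tyloxapol; E. coli, P. aeruginosa LB; S. aureus Mueller-Hinton; C. albicans YM) diluted to OD 0.01 in 96-well plates. Compound or DMSO added. Incubated 8−48 h with shaking at 37 °C (Candida at 30 °C). OD600 read.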
# [1] = tested on: Mycobacterium tuberculosis; assay: Bactericidal activity against non-replicating form of wild type Mycobacterium tuberculosis H37Rv assessed as reduction of log10CFU at 0.6 ug/mL after 7 to 8 days; format: functional
# In short: (§2)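 Wild-type Mtb single-cell suspension at OD 0.01 (R) or 0.1 (NR, in NR medium, 1% O2) in 96-well plates with compound for 7 days. Serial dilution in 7H9-ADN, plated on 7H11 agar with glycerol and OADC for CFU.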
# [2] = tested on: Mycobacterium tuberculosis; assay: Bactericidal activity against wild type Mycobacterium tuberculosis H37Rv infected in IFN-gamma-stimulated primary human monocyte-derived macrophages assessed as reduction of log10CFU incubated for 7 days followed by compound washout measured after 3 weeks; format: functional
# In short: (§3)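 Monocytes from healthy donors isolated by CD14 selection. Differentiated 2 weeks in 40% human plasma with 0.5 ng/mL GM-CSF and TNF-alpha, 10% O2. Then 5 ng/mL IFN-gamma overnight, infected with wild-type Mtb at MOI 0.1. Compound added at 24 h, 1% DMSO final, 7 days. Viability inspected visually; lysed in 0.55% Triton-X and plated on 7H11/OADC for CFU.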
# Escherichia coli = assay: Bactericidal activity against Escherichia coli at <= 25 ug/mL after 6 to 18 hrs; format: functional, organism-based; in short: as §1
# [3] = tested on: Mycobacterium tuberculosis; assay: Antibacterial activity against replicating form of wild type Mycobacterium tuberculosis H37Rv assessed as growth inhibition after 7 days by high-throughput screening assay; format: functional; settings: 168 h
# In short: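 Wild-type H37Rv in 7H9 with glycerol, tyloxapol, ADN, in 96-well plates. Set up as the 384-well screen: OD580 0.01 start, compound in DMSO, 7 days at 37 °C, 20% O2, 5% CO2. OD580 read; MIC90 = 90% growth inhibition vs DMSO control.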
# Staphylococcus aureus = assay: Bactericidal activity against Staphylococcus aureus ATCC 29213 at <= 25 ug/mL after 6 to 18 hrs; format: functional, organism-based; in short: as §1
# [4] = tested on: Mycolicibacterium smegmatis; assay: Antibacterial activity against Mycobacterium smegmatis assessed as growth inhibition at 10 ug/mL after 24 to 48 hrs relative to control; format: functional; settings: read-out: GI; in short: as §1
# [5] = tested on: Mycobacterium tuberculosis; assay: Antibacterial activity against non-replicating form of wild type Mycobacterium tuberculosis H37Rv assessed as growth inhibition after 3 days by high-throughput screening assay; format: functional; settings: 72 h
# [6] = Selectivity index, ratio of LD50 for human HepG2 cells to MIC90 for replicating form of Mycobacterium tuberculosis H37Rv; format: toxicity, cell-based; settings: read-out: Selectivity Index
# In short: (§4)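 HepG2 in DMEM with 10% FBS, pyruvate, glutamine, HEPES and nonessential amino acids, seeded 3000 cells/well in 384-well plates. Compound for 2 days at 1% final DMSO. ATP read by CellTiter-Glo luminescence. LD50 = 50% drop in ATP signal vs DMSO. SI = LD50/MIC90 against replicating Mtb.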
# [7] = Cytotoxicity against human HepG2 cells assessed as decrease in ATP signal after 2 days by CellTiter-Glo assay; format: cell-based; settings: read-out: LD50; in short: as §4
# [8] = tested on: Mycobacterium tuberculosis; assay: Bactericidal activity against replicating form of wild type Mycobacterium tuberculosis H37Rv assessed as reduction of log10CFU at 0.6 ug/mL after 7 to 8 days; format: functional; in short: as §2
# Candida albicans = assay: Fungicidal activity against Candida albicans at <= 25 ug/mL after 6 to 18 hrs; format: functional, organism-based; in short: as §1
# [9] = tested on: Mycobacterium tuberculosis; assay: Bactericidal activity against wild type Mycobacterium tuberculosis H37Rv infected in IFN-gamma-stimulated primary human monocyte-derived macrophages assessed as reduction of log10CFU at 1 ug/mL incubated for 7 days followed by compound washout measured after 3 weeks; format: functional; in short: as §3
# [10] = tested on: Mycobacterium tuberculosis; assay: Bactericidal activity against wild type Mycobacterium tuberculosis H37Rv infected in IFN-gamma-stimulated primary human monocyte-derived macrophages assessed as reduction of log10CFU at 30 times MIC incubated for 7 days followed by compound washout measured after 3 weeks; format: functional; in short: as §3
Compound,Activity (Pseudomonas aeruginosa),log10cfu [1],log10cfu [2],Activity (Escherichia coli),MIC90 [3],Activity (Staphylococcus aureus),inhibition of growth at 10 µg/mL [4],MIC90 [5],selectivity ratio [6],CC50 at 48 h [7],log10cfu [8],Activity (Candida albicans),log10cfu [9],log10cfu [10]
CCCc1cc(=O)oc2c1c1c(c3oc([N+](=O)[O-])cc32)CCC(C)(C)O1,inactive,2.1,2,inactive,0.6 µg/mL,inactive,20%,1 µg/mL,> 80,> 50 µg/mL,2.6,inactive,,
CCCc1cc(=O)oc2c1c1c(c3oc([N+](=O)[O-])cc32)C=CC(C)(C)O1,,2.6,,,0.3 µg/mL,,,0.6 µg/mL,8,3 µg/mL,3.1,,1.8,
CO[C@H]1/C=C/O[C@@]2(C)Oc3c(C)c(O)c4c(O)c(c(/C=N/N5CCN(C)CC5)c(O)c4c3C2=O)NC(=O)/C(C)=C\C=C\[C@H](C)[C@H](O)[C@@H](C)[C@@H](O)[C@@H](C)[C@H](OC(C)=O)[C@@H]1C [RIFAMPIN],,,,,,,,,,,,,,1
